Reference: ChEMBL document CHEMBL1287747, “Highly active antimycobacterial derivatives of benzoxazine” (2010)
Values after ≈ are worked out from the molar mass of the structure shown.

Experiments:
Assay type in all cases: functional
[1] = test system: Mycobacterium tuberculosis; test: Antimycobacterial activity against Mycobacterium tuberculosis CNCTC My 331/88 after 14 days by microdilution method; conditions: CNCTC My 331/88, 336 h
Method in brief: (§1)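 Strains from the Czech National Collection of Type Cultures, tested by dilution micromethod in Šula semisynthetic medium. Incubated at 37 °C and read at 14 and 21 days. MIC is the lowest concentration inhibiting growth.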

[2] = test system: Mycobacterium tuberculosis; test: Antimycobacterial activity against Mycobacterium tuberculosis CNCTC My 331/88 after 21 days by microdilution method; conditions: CNCTC My 331/88, 504 h; method in brief: as §1
Mycobacterium kansasii [3] = test: Antimycobacterial activity against Mycobacterium kansasii CNCTC My 235/80 after 14 days by microdilution method; conditions: CNCTC My 235/80, 336 h; method in brief: as §1
Mycobacterium avium [4] = test: Antimycobacterial activity against Mycobacterium avium CNCTC My 330/88 after 14 days by microdilution method; conditions: CNCTC My 330/88, 336 h; method in brief: as §1
Mycobacterium kansasii [5] = test: Antimycobacterial activity against Mycobacterium kansasii 6509/96 after 21 days by microdilution method; conditions: 6509/96, 504 h
Method in brief: (§2)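 Clinical isolate that, unlike the standard strain, is not isoniazid-resistant. Tested by dilution micromethod in Šula semisynthetic medium, with compounds added in DMSO at final 1000 down to 0.25 µmol/L in twofold steps. Löwenstein-Jensen plate used as inoculum sterility and growth control. Incubated at 37 °C and read at 14 and 21 days. MIC is the lowest concentration inhibiting growth.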

Mycobacterium kansasii [6] = test: Antimycobacterial activity against Mycobacterium kansasii CNCTC My 235/80 after 21 days by microdilution method; conditions: CNCTC My 235/80, 504 h; method in brief: as §1
Mycobacterium avium [7] = test: Antimycobacterial activity against Mycobacterium avium CNCTC My 330/88 after 21 days by microdilution method; conditions: CNCTC My 330/88, 504 h; method in brief: as §1
Mycobacterium kansasii [8] = test: Antimycobacterial activity against Mycobacterium kansasii 6509/96 after 14 days by microdilution method; conditions: 6509/96, 336 h; method in brief: as §2

| SMILES | MIC [1] [µM] | MIC [2] [µM] | MIC (Mycobacterium kansasii [3]) [µM] | MIC (Mycobacterium avium [4]) [µM] | MIC (Mycobacterium kansasii [5]) [µM] | MIC (Mycobacterium kansasii [6]) [µM] | MIC (Mycobacterium avium [7]) [µM] | MIC (Mycobacterium kansasii [8]) [µM] |
| --- | --- | --- | --- | --- | --- | --- | --- | --- |
| Cc1ccc(-n2c(=S)oc3ccc(Br)cc3c2=S)cc1 | 0.5 (≈ 0.182 µg/mL) | 1 (≈ 0.364 µg/mL) | 4 (≈ 1.46 µg/mL) | 15 (≈ 5.46 µg/mL) | 4 (≈ 1.46 µg/mL) | 4 (≈ 1.46 µg/mL) | 30 (≈ 10.9 µg/mL) | 4 (≈ 1.46 µg/mL) |
| Cc1ccc2c(=S)n(-c3ccc(C(C)C)cc3)c(=S)oc2c1 | 0.5 (≈ 0.164 µg/mL) | 1 (≈ 0.327 µg/mL) | 2 (≈ 0.655 µg/mL) | 0.5 (≈ 0.164 µg/mL) | 2 (≈ 0.655 µg/mL) | 4 (≈ 1.31 µg/mL) | 0.5 (≈ 0.164 µg/mL) | 1 (≈ 0.327 µg/mL) |
| CCC(C)c1ccc(-n2c(=S)oc3ccc(Br)cc3c2=S)cc1 (stereo not drawn) | 1 (≈ 0.406 µg/mL) | 2 (≈ 0.813 µg/mL) | 4 (≈ 1.63 µg/mL) | 32 (≈ 13 µg/mL) | 4 (≈ 1.63 µg/mL) | 8 (≈ 3.25 µg/mL) | 32 (≈ 13 µg/mL) | 2 (≈ 0.813 µg/mL) |
| CCC(C)c1ccc(-n2c(=S)oc3ccc(Cl)cc3c2=S)cc1 (stereo not drawn) | 1 (≈ 0.362 µg/mL) | 2 (≈ 0.724 µg/mL) | 8 (≈ 2.9 µg/mL) | 16 (≈ 5.79 µg/mL) | 8 (≈ 2.9 µg/mL) | 16 (≈ 5.79 µg/mL) | 32 (≈ 11.6 µg/mL) | 4 (≈ 1.45 µg/mL) |
| CC(C)(C)c1ccc(-n2c(=S)oc3cc(Cl)ccc3c2=S)cc1 | 0.5 (≈ 0.181 µg/mL) | 0.5 (≈ 0.181 µg/mL) | 2 (≈ 0.724 µg/mL) | 2 (≈ 0.724 µg/mL) | 4 (≈ 1.45 µg/mL) | 4 (≈ 1.45 µg/mL) | 4 (≈ 1.45 µg/mL) | 2 (≈ 0.724 µg/mL) |
| CC(C)(C)c1ccc(-n2c(=S)oc3ccc(F)cc3c2=S)cc1 | 0.5 (≈ 0.173 µg/mL) | 0.5 (≈ 0.173 µg/mL) | 8 (≈ 2.76 µg/mL) | 0.5 (≈ 0.173 µg/mL) | 8 (≈ 2.76 µg/mL) | 8 (≈ 2.76 µg/mL) | 1 (≈ 0.345 µg/mL) | 4 (≈ 1.38 µg/mL) |
| CC(C)c1ccc(-n2c(=O)oc3cc(Cl)ccc3c2=S)cc1 | 0.5 (≈ 0.166 µg/mL) | 1 (≈ 0.332 µg/mL) | 8 (≈ 2.65 µg/mL) | 8 (≈ 2.65 µg/mL) | 8 (≈ 2.65 µg/mL) | 8 (≈ 2.65 µg/mL) | 8 (≈ 2.65 µg/mL) | 4 (≈ 1.33 µg/mL) |
| CCC(C)c1ccc(-n2c(=O)oc3ccc(Cl)cc3c2=S)cc1 (stereo not drawn) | 0.5 (≈ 0.173 µg/mL) | 1 (≈ 0.346 µg/mL) | 8 (≈ 2.77 µg/mL) | 32 (≈ 11.1 µg/mL) | 8 (≈ 2.77 µg/mL) | 8 (≈ 2.77 µg/mL) | 32 (≈ 11.1 µg/mL) | 4 (≈ 1.38 µg/mL) |
| CCC(C)c1ccc(-n2c(=O)oc3cc(Cl)ccc3c2=S)cc1 (stereo not drawn) | 1 (≈ 0.346 µg/mL) | 2 (≈ 0.692 µg/mL) | 4 (≈ 1.38 µg/mL) | 8 (≈ 2.77 µg/mL) | 2 (≈ 0.692 µg/mL) | 8 (≈ 2.77 µg/mL) | 8 (≈ 2.77 µg/mL) | 1 (≈ 0.346 µg/mL) |
| CCCCc1ccc(-n2c(=O)oc3ccc(Cl)cc3c2=S)cc1 | 1 (≈ 0.346 µg/mL) | 2 (≈ 0.692 µg/mL) | 8 (≈ 2.77 µg/mL) | 8 (≈ 2.77 µg/mL) | 4 (≈ 1.38 µg/mL) | 16 (≈ 5.53 µg/mL) | 16 (≈ 5.53 µg/mL) | 4 (≈ 1.38 µg/mL) |
| CCc1ccc(-n2c(=S)oc3ccc(Br)cc3c2=S)cc1 | 1 (≈ 0.378 µg/mL) | 2 (≈ 0.757 µg/mL) | 8 (≈ 3.03 µg/mL) | 62.5 (≈ 23.6 µg/mL) | 8 (≈ 3.03 µg/mL) | 16 (≈ 6.05 µg/mL) | 62.5 (≈ 23.6 µg/mL) | 4 (≈ 1.51 µg/mL) |
| CCc1ccc(-n2c(=S)oc3ccc(Cl)cc3c2=S)cc1 | 0.5 (≈ 0.167 µg/mL) | 0.5 (≈ 0.167 µg/mL) | 8 (≈ 2.67 µg/mL) | 8 (≈ 2.67 µg/mL) | 6 (≈ 2 µg/mL) | 8 (≈ 2.67 µg/mL) | 16 (≈ 5.34 µg/mL) | 4 (≈ 1.34 µg/mL) |
| CCc1ccc(-n2c(=S)oc3cc(Cl)ccc3c2=S)cc1 | 0.5 (≈ 0.167 µg/mL) | 0.5 (≈ 0.167 µg/mL) | 8 (≈ 2.67 µg/mL) | 4 (≈ 1.34 µg/mL) | 16 (≈ 5.34 µg/mL) | 16 (≈ 5.34 µg/mL) | 8 (≈ 2.67 µg/mL) | 8 (≈ 2.67 µg/mL) |
| CC(C)c1ccc(-n2c(=S)oc3ccc(Br)cc3c2=S)cc1 | 0.5 (≈ 0.196 µg/mL) | 1 (≈ 0.392 µg/mL) | 32 (≈ 12.6 µg/mL) | 8 (≈ 3.14 µg/mL) | 8 (≈ 3.14 µg/mL) | 62.5 (≈ 24.5 µg/mL) | 16 (≈ 6.28 µg/mL) | 4 (≈ 1.57 µg/mL) |
| CC(C)c1ccc(-n2c(=S)oc3ccc(Cl)cc3c2=S)cc1 | 0.5 (≈ 0.174 µg/mL) | 1 (≈ 0.348 µg/mL) | 8 (≈ 2.78 µg/mL) | 32 (≈ 11.1 µg/mL) | 2 (≈ 0.696 µg/mL) | 16 (≈ 5.57 µg/mL) | 125 (≈ 43.5 µg/mL) | 1 (≈ 0.348 µg/mL) |
| CC(C)c1ccc(-n2c(=S)oc3cc(Cl)ccc3c2=S)cc1 | 0.5 (≈ 0.174 µg/mL) | 1 (≈ 0.348 µg/mL) | 4 (≈ 1.39 µg/mL) | 8 (≈ 2.78 µg/mL) | 4 (≈ 1.39 µg/mL) | 8 (≈ 2.78 µg/mL) | 8 (≈ 2.78 µg/mL) | 4 (≈ 1.39 µg/mL) |
